Like-named read-outs stand apart in the source and are kept apart here. Marks after values point to notes of the source that are not given here. Blank lines part the entries; values can stand above or below the compound they belong to.
Legend:
Type in all cases: biochemical
K235A thrombin = K235A thrombin (Homo sapiens, UniProt P00734, K610A); experiment: Inhibition of recombinant thrombin, S2238 hydrolysis assay; conditions: overnight 25 °C
Procedure, shortened: (§1)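 Recombinant wild-type and Ala-mutant thrombins were made in […] form by PCR mutagenesis, expressed in BHK cells, HPC4 immunoaffinity-purified and activated. Active-site concentration came from amidolytic assay and antithrombin titration. Enzyme (1.5–7.5 nM final) was incubated with test compound overnight at 25 °C in pH 7.4 Tris buffer. S2238 was added and initial rate read at 405 nm. At least 9–10 concentrations were fitted by logistic equation for apparent IC50, HS, Y0 and YM. Mutant IC50 is expressed relative to recombinant wild type.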

K240A thrombin = K240A thrombin (Homo sapiens, UniProt P00734, K615A); experiment: as above; conditions: overnight 25 °C
Procedure, shortened: as §1

R233A thrombin = R233A thrombin (Homo sapiens, UniProt P00734, R608A); experiment: as above
Procedure, shortened: as §1

human plasma [1] = experiment: Human plasma clotting assay, prothrombin time; conditions: citrated human plasma
Procedure, shortened: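 PT on a fibrometer using a one-stage recalcification assay. Test compound or vehicle was mixed with citrated human plasma and incubated 30 s at 37 °C. Pre-warmed reconstituted thromboplastin was then added and clotting time recorded. Run in duplicate. A quadratic trend line gave the concentration that doubles PT.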

human plasma [2] = experiment: Human plasma clotting assay, activated partial thromboplastin time
Procedure, shortened: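 APTT on a fibrometer using a one-stage recalcification assay. Citrated human plasma, test compound or vehicle, and pre-warmed 0.2% ellagic acid were mixed and incubated 4 min. Clotting was started with 25 mM CaCl2 at 37 °C and clotting time recorded. Run in duplicate. A quadratic trend line gave the concentration that doubles APTT.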

R126A thrombin = R126A thrombin (Homo sapiens, UniProt P00734, R486A); experiment: Inhibition of recombinant thrombin, S2238 hydrolysis assay; conditions: overnight 25 °C
Procedure, shortened: as §1

R175A thrombin = R175A thrombin (Homo sapiens, UniProt P00734, R543A); experiment: as above; conditions: overnight 25 °C
Procedure, shortened: as §1

R93A thrombin = R93A thrombin (Homo sapiens, UniProt P00734, R452A); experiment: as above; conditions: overnight 25 °C
Procedure, shortened: as §1

human α-thrombin [3] = biological target: T1, human α-thrombin (Homo sapiens, UniProt P00734); experiment: Thrombin inhibition by 9a in presence of exosite 1 or exosite 2 ligands
human α-thrombin [4] = biological target: T1, human α-thrombin; conditions: for logIC50 / HS (Hill slope): pH 7.4, 25 °C, Spectrozyme TH; for fold decrease in potency from 9a: ratio of IC50s
R101A thrombin = R101A thrombin (Homo sapiens, UniProt P00734, R461A); experiment: Inhibition of recombinant thrombin, S2238 hydrolysis assay; conditions: overnight 25 °C
Procedure, shortened: as §1

human α-thrombin [5] = biological target: T1, human α-thrombin
Procedure, shortened: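 Human α-thrombin (5 nM) was preincubated with fixed test compound concentrations (0–9.90 μM), either overnight at 25 °C or 2 h at 37 °C, in 20 mM Tris-HCl pH 7.4 with 100 mM NaCl, 2.5 mM CaCl2 and 0.1% PEG8000. Initial rates of Spectrozyme TH hydrolysis (2–80 μM) were read at 405 nm, at under 10% substrate consumption. Standard Michaelis-Menten fit gave KM and VMAX.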

K236A thrombin = K236A thrombin (Homo sapiens, UniProt P00734, K611A); experiment: Inhibition of recombinant thrombin, S2238 hydrolysis assay; conditions: overnight 25 °C
Procedure, shortened: as §1

R173A thrombin = R173A thrombin (Homo sapiens, UniProt P00734, R541A); experiment: as above; conditions: overnight 25 °C
Procedure, shortened: as §1

R97A thrombin = R97A thrombin (Homo sapiens, UniProt P00734, R456A); experiment: as above; conditions: overnight 25 °C
Procedure, shortened: as §1

K169A thrombin = K169A thrombin (Homo sapiens, UniProt P00734, K537A); experiment: as above; conditions: overnight 25 °C
Procedure, shortened: as §1

R165A thrombin = R165A thrombin (Homo sapiens, UniProt P00734, R533A); experiment: as above; conditions: overnight 25 °C
Procedure, shortened: as §1

[6] = biological target: recombinant wild-type thrombin (rWT) (Homo sapiens, UniProt P00734); experiment: as above; conditions: overnight 25 °C
Procedure, shortened: as §1

[7] = Heparin (UFH) 4.2 μM, overnight 25 °C
[8] = Heparin (UFH) 25.0 μM, overnight 25 °C
[9] = Heparin (UFH) 42.6 μM, overnight 25 °C
[10] = Hirugen peptide (HirP) 5 nM, overnight 25 °C
[11] = Hirugen peptide (HirP) 15 nM, overnight 25 °C
[12] = Octasaccharide H8 1.0 μM, overnight 25 °C
[13] = Octasaccharide H8 3.0 μM, overnight 25 °C
[14] = Octasaccharide H8 10 μM, overnight 25 °C
[15] = Octasaccharide H8 20 μM, overnight 25 °C
[16] = γ′-Fibrinogen peptide (FibP) 0.2 μM, overnight 25 °C
[17] = γ′-Fibrinogen peptide (FibP) 0.65 μM, overnight 25 °C
[18] = γ′-Fibrinogen peptide (FibP) 2.0 μM, overnight 25 °C
[19] = γ′-Fibrinogen peptide (FibP) 6.5 μM, overnight 25 °C
[20] = [9a] 0.63 μM, 2 hr incubation at 37°C
[21] = [9a] 0.63 μM, overnight incubation at 25°C
[22] = [9a] 1.53 μM, 2 hr incubation at 37°C
[23] = [9a] 1.80 μM, overnight incubation at 25°C
[24] = [9a] 3.60 μM, 2 hr incubation at 37°C
[25] = [9a] 3.60 μM, overnight incubation at 25°C
[26] = [9a] 9.90 μM, 2 hr incubation at 37°C

SMILES: CCOC(=O)c1c(C)oc2cc(OC)c(OCc3oc4cc(OC)c(OCc5oc6cc(OC)c(OS(=O)(=O)[O-])cc6c5C(=O)OC)cc4c3C(=O)OCC)cc12.[Na+] [9b]
HS (Hill slope) (human α-thrombin [4]): 1.0 ^c
logIC50 (human α-thrombin [4]): −5.69 ± 0.13

SMILES: CCOC(=O)c1c(C)oc2cc(OC)c(OCc3oc4cc(OC)c(OCc5oc6cc(OC)c(OS(=O)(=O)[O-])cc6c5C(=O)OC(C)(C)C)cc4c3C(=O)OCC)cc12.[Na+] [9c]
HS (Hill slope) (human α-thrombin [4]): 2.1 ± 0.5
logIC50 (human α-thrombin [4]): −3.78 ± 0.07

SMILES: CCOC(=O)c1c(C)oc2cc(OC)c(OCc3oc4cc(OC)c(OCc5oc6cc(OC)c(OS(=O)(=O)[O-])cc6c5C(=O)OCCOC)cc4c3C(=O)OCC)cc12.[Na+] [9d]
fold decrease in potency from 9a (human α-thrombin [4]): > 500 fold

Continued, in another order:

ΔY (K235A thrombin): 50 ± 1%
HS (K240A thrombin): 2.3 ± 0.4
ΔY (K240A thrombin): 49 ± 3%
fold loss in potency (defect) vs recombinant wild-type (R233A thrombin; Arg233Ala thrombin): ~ 3 fold
ΔY (R233A thrombin; R233A, overnight 25 °C): 44 ± 2%
HS (R126A thrombin): 1.8 ± 0.5
ΔY (R126A thrombin): 65 ± 11%
ΔY (R175A thrombin): 37 ± 3%
HS (R93A thrombin): 1.8 ± 0.3
ΔY (R93A thrombin): 66 ± 6%
logIC50 (human α-thrombin [3]; 0 μM competitor): −6.17 ± 0.03
ΔY (human α-thrombin [3]; 0 μM competitor): 79 ± 9%
HS (human α-thrombin [3]; [7]): 2.2 ± 0.4
ΔY (human α-thrombin [3]; [7]): 71 ± 7%
HS (human α-thrombin [3]; Heparin (UFH) 12.8 μM, overnight 25 °C): 1.8 ± 0.2
HS (human α-thrombin [3]; [8]): 1.7 ± 0.2
ΔY (human α-thrombin [3]; [8]): 81 ± 10%
HS (human α-thrombin [3]; [9]): 1.2 ± 0.2
ΔY (human α-thrombin [3]; [9]): ~90 ^c %
ΔY (human α-thrombin [3]; Hirugen peptide (HirP) 3 nM, overnight 25 °C): 44 ± 2%
HS (human α-thrombin [3]; [10]): 2.4 ± 0.3
ΔY (human α-thrombin [3]; [10]): 46 ± 2%
HS (human α-thrombin [3]; [11]): 3.0 ± 0.7
ΔY (human α-thrombin [3]; [11]): 43 ± 1%
HS (human α-thrombin [3]; [12]): 2.3 ± 0.3
ΔY (human α-thrombin [3]; [12]): 58 ± 3%
HS (human α-thrombin [3]; [13]): 2.6 ± 0.6
ΔY (human α-thrombin [3]; [13]): 54 ± 4%
HS (human α-thrombin [3]; [14]): 2.8 ± 0.4
ΔY (human α-thrombin [3]; [14]): 50 ± 2%
HS (human α-thrombin [3]; [15]): 2.6 ± 0.5
ΔY (human α-thrombin [3]; [15]): 49 ± 2%
HS (human α-thrombin [3]; [16]): 2.4 ± 0.3
ΔY (human α-thrombin [3]; [16]): 73 ± 8%
HS (human α-thrombin [3]; [17]): 2.1 ± 0.3
ΔY (human α-thrombin [3]; [17]): 71 ± 8%
HS (human α-thrombin [3]; [18]): 3.3 ± 0.6
ΔY (human α-thrombin [3]; [18]): 67 ± 4%
HS (human α-thrombin [3]; [19]): 2.1 ± 0.6
ΔY (human α-thrombin [3]; [19]): 65 ± 7%
logIC50 (human α-thrombin [4]): −6.17 ± 0.03
HS (R101A thrombin): 2.1 ± 0.6
ΔY (R101A thrombin): 55 ± 6%
reduction in KM and VMAX (human α-thrombin [5]; 25 °C): 0.86–1.2 fold per μM
reduction in KM and VMAX (human α-thrombin [5]; 37 °C): 0.4–0.6 fold per μM
Km (human α-thrombin [5]; [9a] 0.36 μM, overnight incubation at 25°C): 11.1 ± 2.5 µM
Km (human α-thrombin [5]; [20]): 6.7 ± 2.3 µM
VMAX (human α-thrombin [5]; [20]): 72 ± 8 mAU/min
Km (human α-thrombin [5]; [21]): 7.7 ± 1.3 µM
VMAX (human α-thrombin [5]; [21]): 69 ± 3 mAU/min
Km (human α-thrombin [5]; [22]): 2.2 ± 0.8 µM
VMAX (human α-thrombin [5]; [22]): 30 ± 2 mAU/min
Km (human α-thrombin [5]; [23]): 3.2 ± 0.5 µM
VMAX (human α-thrombin [5]; [23]): 35 ± 1 mAU/min
Km (human α-thrombin [5]; [24]): 2.7 ± 0.6 µM
VMAX (human α-thrombin [5]; [24]): 25 ± 1 mAU/min
Km (human α-thrombin [5]; [25]): 3.1 ± 0.6 µM
VMAX (human α-thrombin [5]; [25]): 19 ± 1 mAU/min
Km (human α-thrombin [5]; [26]): 1.9 ± 0.6 µM
VMAX (human α-thrombin [5]; [26]): 15 ± 0.8 mAU/min
mechanism of thrombin inhibition (human α-thrombin [5]; both incubation conditions): primarily uncompetitive
HS (K236A thrombin): 3.0 ± 0.3
ΔY (K236A thrombin): 52 ± 1%
HS (R173A thrombin): 2.4 ± 0.7
ΔY (R173A thrombin): 62 ± 8%
HS (R97A thrombin): 2.6 ± 0.5
ΔY (R97A thrombin): 47 ± 3%
HS (K169A thrombin): 2.1 ± 0.2
ΔY (K169A thrombin): 59 ± 3%
HS (R165A thrombin): 1.1 ± 0.3
ΔY (R165A thrombin): 61 ± 8%
HS [6]: 3.4 ± 0.5 ^b
ΔY [6]: 49 ± 2%
SMILES: CCOC(=O)c1c(C)oc2cc(OC)c(OCc3oc4cc(OC)c(OCc5oc6cc(OC)c(OS(=O)(=O)[O-])cc6c5C(=O)OCC)cc4c3C(=O)OCC)cc12.[Na+] [9a]
concentration required for a 2-fold increase in PT (human plasma [1]): 568 µM
times less potent in plasma anticoagulation than sulfated LMWLs (human plasma [2]; LMWLs from ref 15): 10 times
concentration required for a 2-fold increase in APTT (human plasma [2]; citrated human plasma): 139 µM

HS (Hill slope) (human α-thrombin [4]): 2.3 ± 1.2
logIC50 (human α-thrombin [4]): −5.23 ± 0.11
fold decrease in potency from 9a (human α-thrombin [4]): 8.6 fold
SMILES: CCOC(=O)c1c(C)oc2cc(OC)c(OCc3oc4cc(OC)c(OCc5oc6cc(OCC)c(OS(=O)(=O)[O-])cc6c5C(=O)OCC)cc4c3C(=O)OCC)cc12.[Na+] [9f]

logIC50 (human α-thrombin [4]): ~ −4.0 ^d
fold decrease in potency from 9a (human α-thrombin [4]): 148 fold
SMILES: CCOC(=O)c1c(C)oc2cc(OC)c(OCc3oc4cc(OC)c(OCc5oc6cc(OC(C)C)c(OS(=O)(=O)[O-])cc6c5C(=O)OCC)cc4c3C(=O)OCC)cc12.[Na+] [9g]

Reference: article PMC3717983 (Journal of medicinal chemistry, 2013)
